Results published in the M2OR odorant receptor database.
Residue numbers refer to the chain shown, from its start.

Experiments:
Conditions in all cases: stereoisomer not certain
OR52N4 (Homo sapiens) = biological target: T1, OR52N4 (Homo sapiens) (UniProt Q8NGI2)
T1 sequence (whole entry): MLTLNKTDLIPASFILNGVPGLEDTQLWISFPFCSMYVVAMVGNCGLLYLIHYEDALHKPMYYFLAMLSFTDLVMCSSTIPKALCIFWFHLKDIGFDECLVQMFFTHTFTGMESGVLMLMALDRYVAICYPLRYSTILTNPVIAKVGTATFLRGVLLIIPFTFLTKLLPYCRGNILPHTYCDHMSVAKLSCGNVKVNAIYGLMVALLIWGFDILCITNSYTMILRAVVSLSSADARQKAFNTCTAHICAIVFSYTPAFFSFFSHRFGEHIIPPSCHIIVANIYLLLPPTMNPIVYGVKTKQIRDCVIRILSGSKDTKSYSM
Method in brief: (§1)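 Assay methods differ from source to source, frequently being transient luciferase assays in mammalian cell lines. For each receptor–molecule pair, the label responsive (active) applies when the original authors judged the measured signal statistically different from baseline, and non-responsive (inactive) applies otherwise.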

OR52N5 (Homo sapiens) = biological target: T2, OR52N5 (Homo sapiens) (UniProt Q8NH56)
T2 sequence (whole entry): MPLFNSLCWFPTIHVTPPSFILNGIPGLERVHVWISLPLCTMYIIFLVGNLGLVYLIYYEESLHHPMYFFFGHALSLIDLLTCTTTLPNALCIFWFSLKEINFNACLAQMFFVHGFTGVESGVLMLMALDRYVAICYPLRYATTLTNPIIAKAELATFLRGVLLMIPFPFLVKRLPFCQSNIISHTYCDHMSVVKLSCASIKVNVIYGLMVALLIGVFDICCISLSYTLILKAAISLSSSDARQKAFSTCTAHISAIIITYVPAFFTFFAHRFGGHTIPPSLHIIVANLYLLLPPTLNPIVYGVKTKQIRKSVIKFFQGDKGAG
Method in brief: as §1

OR52R1 (Homo sapiens) = biological target: T3, OR52R1 (Homo sapiens) (UniProt Q8NGF1)
T3 sequence (whole entry): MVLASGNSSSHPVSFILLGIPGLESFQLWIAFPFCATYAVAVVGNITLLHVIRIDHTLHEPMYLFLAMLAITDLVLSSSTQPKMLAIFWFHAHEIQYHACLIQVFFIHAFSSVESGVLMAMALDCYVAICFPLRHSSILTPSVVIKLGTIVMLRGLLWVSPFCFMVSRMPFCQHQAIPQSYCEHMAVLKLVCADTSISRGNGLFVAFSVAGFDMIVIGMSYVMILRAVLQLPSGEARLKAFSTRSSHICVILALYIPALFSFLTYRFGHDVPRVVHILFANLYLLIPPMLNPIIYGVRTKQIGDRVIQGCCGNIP
Method in brief: as §1

OR52W1 (Homo sapiens) = biological target: T4, OR52W1 (Homo sapiens) (UniProt Q6IF63)
T4 sequence (whole entry): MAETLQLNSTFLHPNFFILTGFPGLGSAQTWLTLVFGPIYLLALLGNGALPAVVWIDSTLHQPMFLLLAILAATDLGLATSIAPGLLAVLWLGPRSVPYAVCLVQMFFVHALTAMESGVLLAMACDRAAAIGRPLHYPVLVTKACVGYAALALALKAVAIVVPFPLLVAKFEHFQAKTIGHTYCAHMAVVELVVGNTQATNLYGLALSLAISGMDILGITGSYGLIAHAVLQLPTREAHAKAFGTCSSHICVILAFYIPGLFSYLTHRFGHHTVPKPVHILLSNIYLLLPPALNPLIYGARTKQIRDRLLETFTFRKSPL
Method in brief: as §1

OR56A1 (Homo sapiens) = biological target: T5, OR56A1 (Homo sapiens) (UniProt Q8NGH5)
T5 sequence (whole entry): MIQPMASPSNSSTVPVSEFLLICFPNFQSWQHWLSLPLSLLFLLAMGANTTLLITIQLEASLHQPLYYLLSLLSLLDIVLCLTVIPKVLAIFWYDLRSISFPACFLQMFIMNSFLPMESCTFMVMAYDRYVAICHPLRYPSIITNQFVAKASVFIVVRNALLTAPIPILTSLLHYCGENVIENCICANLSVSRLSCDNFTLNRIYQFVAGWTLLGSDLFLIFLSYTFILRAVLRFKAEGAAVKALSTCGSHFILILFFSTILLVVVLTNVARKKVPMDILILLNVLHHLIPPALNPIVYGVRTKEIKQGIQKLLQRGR
Method in brief: as §1

OR56A3 (Homo sapiens) = biological target: T6, OR56A3 (Homo sapiens) (UniProt Q8NH54)
T6 sequence (whole entry): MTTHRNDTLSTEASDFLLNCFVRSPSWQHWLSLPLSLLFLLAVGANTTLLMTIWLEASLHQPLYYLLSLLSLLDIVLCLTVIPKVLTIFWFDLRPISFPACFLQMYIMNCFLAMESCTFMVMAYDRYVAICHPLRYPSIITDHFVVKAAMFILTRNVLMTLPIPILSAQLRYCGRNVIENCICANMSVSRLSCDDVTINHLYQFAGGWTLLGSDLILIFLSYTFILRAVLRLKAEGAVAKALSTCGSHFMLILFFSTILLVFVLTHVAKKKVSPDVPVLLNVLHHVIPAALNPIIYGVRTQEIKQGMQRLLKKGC
Method in brief: as §1

OR56A4 (Homo sapiens) = biological target: T7, OR56A4 (Homo sapiens) (UniProt Q8NGH8)
T7 sequence (whole entry): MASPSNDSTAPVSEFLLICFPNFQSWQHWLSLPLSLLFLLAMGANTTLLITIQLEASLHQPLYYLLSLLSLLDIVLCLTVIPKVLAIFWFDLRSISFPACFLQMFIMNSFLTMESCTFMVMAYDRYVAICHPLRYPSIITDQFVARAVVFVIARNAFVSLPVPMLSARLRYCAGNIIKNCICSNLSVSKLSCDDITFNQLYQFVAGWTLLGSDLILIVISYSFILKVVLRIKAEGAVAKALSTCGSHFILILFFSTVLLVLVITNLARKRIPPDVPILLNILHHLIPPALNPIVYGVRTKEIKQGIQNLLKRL
Method in brief: as §1

OR56A5 (Homo sapiens) = biological target: T8, OR56A5 (Homo sapiens) (UniProt P0C7T3)
T8 sequence (whole entry): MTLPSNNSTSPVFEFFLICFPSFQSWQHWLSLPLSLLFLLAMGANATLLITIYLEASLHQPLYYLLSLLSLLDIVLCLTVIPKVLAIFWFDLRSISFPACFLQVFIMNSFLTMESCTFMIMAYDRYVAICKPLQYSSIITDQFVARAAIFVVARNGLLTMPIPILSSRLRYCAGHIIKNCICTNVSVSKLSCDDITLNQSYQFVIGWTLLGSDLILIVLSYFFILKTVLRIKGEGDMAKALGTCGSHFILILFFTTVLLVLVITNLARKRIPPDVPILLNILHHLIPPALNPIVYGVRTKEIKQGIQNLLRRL
Method in brief: as §1

OR56B1 (Homo sapiens) = biological target: T9, OR56B1 (Homo sapiens) (UniProt Q8NGI3)
T9 sequence (whole entry): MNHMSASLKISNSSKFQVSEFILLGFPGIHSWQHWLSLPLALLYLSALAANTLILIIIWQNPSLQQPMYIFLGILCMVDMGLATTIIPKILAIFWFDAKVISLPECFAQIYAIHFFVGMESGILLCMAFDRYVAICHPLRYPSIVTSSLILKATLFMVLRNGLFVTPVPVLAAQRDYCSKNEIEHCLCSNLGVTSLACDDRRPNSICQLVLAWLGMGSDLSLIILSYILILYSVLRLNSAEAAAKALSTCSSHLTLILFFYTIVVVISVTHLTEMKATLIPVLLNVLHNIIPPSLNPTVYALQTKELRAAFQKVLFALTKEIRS
Method in brief: as §1

OR56B4 (Homo sapiens) = biological target: T10, OR56B4 (Homo sapiens) (UniProt Q8NH76)
T10 sequence (whole entry): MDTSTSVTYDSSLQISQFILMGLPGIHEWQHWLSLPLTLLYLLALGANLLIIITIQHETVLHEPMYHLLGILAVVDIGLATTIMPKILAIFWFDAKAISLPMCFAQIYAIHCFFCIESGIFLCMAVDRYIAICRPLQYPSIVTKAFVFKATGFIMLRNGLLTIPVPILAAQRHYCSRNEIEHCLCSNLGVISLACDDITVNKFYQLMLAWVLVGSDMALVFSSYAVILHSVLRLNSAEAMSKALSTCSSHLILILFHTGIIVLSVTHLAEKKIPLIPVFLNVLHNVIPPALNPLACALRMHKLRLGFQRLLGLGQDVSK
Method in brief: as §1

OR5A1 (Homo sapiens) = biological target: T11, OR5A1 (Homo sapiens) (UniProt Q8NGJ0)
T11 sequence (whole entry): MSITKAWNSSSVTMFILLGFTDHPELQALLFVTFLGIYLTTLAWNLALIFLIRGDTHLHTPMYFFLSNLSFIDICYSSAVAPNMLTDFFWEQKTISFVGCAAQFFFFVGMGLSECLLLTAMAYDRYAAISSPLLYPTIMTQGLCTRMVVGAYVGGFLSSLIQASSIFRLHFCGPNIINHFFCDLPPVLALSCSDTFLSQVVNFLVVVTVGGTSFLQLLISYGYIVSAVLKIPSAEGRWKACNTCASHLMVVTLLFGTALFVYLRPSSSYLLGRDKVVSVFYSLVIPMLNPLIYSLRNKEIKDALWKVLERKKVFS
Method in brief: as §1

OR5A2 (Homo sapiens) = biological target: T12, OR5A2 (Homo sapiens) (UniProt Q8NGI9)
T12 sequence (whole entry): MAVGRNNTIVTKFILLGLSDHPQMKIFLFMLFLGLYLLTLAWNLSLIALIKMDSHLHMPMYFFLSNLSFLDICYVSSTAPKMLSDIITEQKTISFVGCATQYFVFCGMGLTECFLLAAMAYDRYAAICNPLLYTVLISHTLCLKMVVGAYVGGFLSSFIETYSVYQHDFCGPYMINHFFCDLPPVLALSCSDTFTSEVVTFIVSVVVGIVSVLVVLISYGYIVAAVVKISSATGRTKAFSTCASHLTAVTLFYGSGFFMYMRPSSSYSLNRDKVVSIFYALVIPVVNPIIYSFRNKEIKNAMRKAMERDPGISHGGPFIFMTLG
Method in brief: as §1

OR5AC2 (Homo sapiens) = biological target: T13, OR5AC2 (Homo sapiens) (UniProt Q9NZP5)
T13 sequence (whole entry): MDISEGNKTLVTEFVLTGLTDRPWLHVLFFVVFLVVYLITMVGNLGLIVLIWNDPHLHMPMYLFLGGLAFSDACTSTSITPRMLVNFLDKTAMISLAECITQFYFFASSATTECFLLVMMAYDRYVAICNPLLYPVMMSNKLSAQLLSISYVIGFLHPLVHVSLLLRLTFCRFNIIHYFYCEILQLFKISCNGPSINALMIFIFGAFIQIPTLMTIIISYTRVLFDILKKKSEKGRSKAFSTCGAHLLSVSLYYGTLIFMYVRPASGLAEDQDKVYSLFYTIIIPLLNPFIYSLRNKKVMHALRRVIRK
Method in brief: as §1

OR5AK2 (Homo sapiens) = biological target: T14, OR5AK2 (Homo sapiens) (UniProt Q8NH90)
T14 sequence (whole entry): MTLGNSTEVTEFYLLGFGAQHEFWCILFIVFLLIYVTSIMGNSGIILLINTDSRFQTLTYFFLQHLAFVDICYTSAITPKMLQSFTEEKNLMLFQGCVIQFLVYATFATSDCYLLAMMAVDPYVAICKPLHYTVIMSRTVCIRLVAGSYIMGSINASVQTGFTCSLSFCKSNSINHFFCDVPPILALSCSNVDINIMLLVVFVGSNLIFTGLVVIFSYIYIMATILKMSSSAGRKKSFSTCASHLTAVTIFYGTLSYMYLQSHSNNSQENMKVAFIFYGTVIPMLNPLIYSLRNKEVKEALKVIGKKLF
Method in brief: as §1

OR5AN1 (Homo sapiens) = biological target: T15, OR5AN1 (Homo sapiens) (UniProt Q8NGI8)
T15 sequence (whole entry): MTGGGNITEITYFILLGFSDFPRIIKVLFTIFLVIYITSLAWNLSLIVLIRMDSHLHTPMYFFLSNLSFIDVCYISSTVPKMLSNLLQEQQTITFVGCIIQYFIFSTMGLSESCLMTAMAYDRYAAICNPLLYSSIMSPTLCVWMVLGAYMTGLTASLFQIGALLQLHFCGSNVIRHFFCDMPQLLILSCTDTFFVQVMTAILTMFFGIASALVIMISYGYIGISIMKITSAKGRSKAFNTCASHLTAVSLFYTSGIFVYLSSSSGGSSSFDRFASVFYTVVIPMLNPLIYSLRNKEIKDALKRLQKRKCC
Method in brief: as §1

OR5AP2 (Homo sapiens) = biological target: T16, OR5AP2 (Homo sapiens) (UniProt Q8NGF4)
T16 sequence (whole entry): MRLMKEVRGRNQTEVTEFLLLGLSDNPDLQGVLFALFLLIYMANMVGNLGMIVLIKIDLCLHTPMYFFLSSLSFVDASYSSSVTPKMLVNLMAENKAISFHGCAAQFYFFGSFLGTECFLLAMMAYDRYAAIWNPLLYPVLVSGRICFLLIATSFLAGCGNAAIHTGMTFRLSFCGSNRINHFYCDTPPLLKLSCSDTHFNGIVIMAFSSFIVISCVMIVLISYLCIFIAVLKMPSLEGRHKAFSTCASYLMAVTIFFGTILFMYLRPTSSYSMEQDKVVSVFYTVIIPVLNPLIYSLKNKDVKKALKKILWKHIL
Method in brief: as §1

OR5A1 D183N = tested on: T17, OR5A1 D183N
T17 sequence (whole entry): T11 sequence (whole entry) with D183N
Method in brief: as §1

Measured: odorant receptor agonist call

CCCCCC(=O)C(C)C(C)=O (centres undefined)
not listed: OR5A1 D183N
inactive: all other assays above

CCc1ccc(CC(C)(C)C=O)cc1
inactive: OR5AC2 (Homo sapiens)

CCC1OC(C)=C(O)C1=O (centres undefined)
not listed: OR56A4 (Homo sapiens)
inactive: all other assays above

CC1CC(C)(c2ccccc2)CO1 (centres undefined)
inactive: OR5AC2 (Homo sapiens)

CCCCCC1C(=O)CCC1CC(=O)OC (centres undefined)
inactive: OR5AC2 (Homo sapiens)

CCCCCCC=CCCC=O
inactive: all assays above

Cc1ccc(C(C)C)cc1O
inactive: OR5AC2 (Homo sapiens)

CCC1OC(=O)C(O)=C1C (centres undefined)
not listed: OR56A4 (Homo sapiens)
inactive: all other assays above
